# Laboratory results published in ChEMBL document CHEMBL2176990, “Synthesis and biological evaluation of 5-benzylidenepyrimidine-2,4,6(1H,3H,5H)-trione derivatives for the treatment of obesity-related nonalcoholic fatty liver disease” (J Med Chem, 2012).
# Active and inactive are the calls of the source. No cut-off for these calls is given here.
# Tests used:
# HepG2 [1] = assay: Reduction of glucose consumption in insulin-resistant human HepG2 cells at 10 uM after 24 hrs by glucose oxidase method; assay type: functional, cell-based
# In short: (§1)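 HepG2 cells in DMEM (22.2 mM glucose) with 10% FBS, exposed to 0.1 μM insulin from plating for 2 days. At confluence, given fresh 22.2 mM glucose DMEM with test agents for 24 h. Medium glucose measured by glucose oxidase. Consumption = blank minus remaining glucose, normalized to MTT. Three independent experiments.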
# HepG2 [2] = assay: Reduction of glucose consumption in insulin-resistant human HepG2 cells at 10 uM after 24 hrs by glucose oxidase method in presence of 0.1 uM of insulin; assay type: functional, cell-based; in short: as §1
# HepG2 [3] = assay: Reduction of glucose consumption in insulin-resistant human HepG2 cells at 10 uM after 24 hrs by glucose oxidase method in presence of 22.2 mM of glucose; assay type: functional, cell-based; in short: as §1
# Rattus norvegicus [4] = assay: Toxicity in Wistar rat high fat diet-induced NAFLD model assessed as effect on food intake at 150 mg/kg, po qd for 4 weeks; assay type: organism-based; set-up: dose 150 mg/kg, route oral; conditions: in vivo, 672 h
# In short: (§2)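 Male Wistar rats (160−180 g) fed high-fat diet (50.55% calories from fat), n = 10 per group. Dosed orally at 150 mg/kg/day for 4 weeks. Body, liver and fat weights and food intake recorded. Serum lipids, AST, ALT and glucose measured on a biochemistry analyzer. Fasting insulin measured by kit; adiponectin and leptin by ELISA. Mean ± SD; percent change vs HFD group.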
# Rattus norvegicus [5] = assay: Antiobesity activity in Wistar rat high fat diet-induced NAFLD model assessed as reduction of serum HDL-cholesterol level at 150 mg/kg, po qd for 4 weeks; assay type: functional; in short: as §2
# Rattus norvegicus [6] = assay: Antiobesity activity in Wistar rat high fat diet-induced NAFLD model assessed as reduction of serum LDL-cholesterol level at 150 mg/kg, po qd for 4 weeks; assay type: functional; in short: as §2
# Rattus norvegicus [7] = assay: Antiobesity activity in Wistar rat high fat diet-induced NAFLD model assessed as reduction of serum total cholesterol level at 150 mg/kg, po qd for 4 weeks; assay type: functional; in short: as §2
# Rattus norvegicus [8] = assay: Antiobesity activity in Wistar rat high fat diet-induced NAFLD model assessed as reduction of serum AST level at 150 mg/kg, po qd for 4 weeks; assay type: functional; in short: as §2
# Rattus norvegicus [9] = assay: Antiobesity activity in Wistar rat high fat diet-induced NAFLD model assessed as reduction of serum ALT level at 150 mg/kg, po qd for 4 weeks; assay type: functional; in short: as §2
# Rattus norvegicus [10] = assay: Antiobesity activity in Wistar rat high fat diet-induced NAFLD model assessed as reduction of serum triglycerides level at 150 mg/kg, po qd for 4 weeks; assay type: functional; in short: as §2
# Rattus norvegicus [11] = assay: Antiobesity activity in Wistar rat high fat diet-induced NAFLD model assessed as reduction of serum insulin level at 150 mg/kg, po qd for 4 weeks; assay type: functional; set-up: scale not given: the % may be the effect or the level left; in short: as §2
# Rattus norvegicus [12] = assay: Antiobesity activity in Wistar rat high fat diet-induced NAFLD model assessed as reduction of fasting blood glucose level at 150 mg/kg, po qd for 4 weeks; assay type: functional; set-up: scale not given: the % may be the effect or the level left; in short: as §2
# Rattus norvegicus [13] = assay: Antiobesity activity in Wistar rat high fat diet-induced NAFLD model assessed as reduction of fat mass at 150 mg/kg, po qd for 4 weeks; assay type: functional; set-up: scale not given: the % may be the effect or the level left; in short: as §2
# Rattus norvegicus [14] = assay: Antiobesity activity in Wistar rat high fat diet-induced NAFLD model assessed as reduction of liver weight at 150 mg/kg, po qd for 4 weeks; assay type: functional; set-up: scale not given: the % may be the effect or the level left; in short: as §2
# Rattus norvegicus [15] = assay: Antiobesity activity in Wistar rat high fat diet-induced NAFLD model assessed as reduction of body weight at 150 mg/kg, po qd for 4 weeks; assay type: functional; set-up: scale not given: the % may be the effect or the level left; in short: as §2
# 3T3-L1 [16] = assay: Down-regulation of […] expression in mouse 3T3L1 cells at 1 mM after 24 hrs by ELISA; assay type: functional
# In short: (§3)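 3T3-L1 preadipocytes grown to 2 days post-confluence. Differentiated with 0.5 mM IBMX, 0.25 μM dexamethasone and 1 μg/mL insulin for 2 days, then insulin alone for 2 days, then 10% FBS DMEM. On day 12, treated 24 h; secreted adiponectin and leptin measured by ELISA. Three independent experiments.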
# 3T3-L1 [17] = assay: Up-regulation of adiponectin expression in mouse 3T3L1 cells at 1 mM after 24 hrs by ELISA; assay type: functional; in short: as §3
# HepG2 [18] = assay: Reduction of glucose consumption in insulin-resistant human HepG2 cells at 1 mM after 24 hrs by glucose oxidase method in presence of 0.1 uM of insulin; assay type: functional, cell-based; in short: as §1
# HepG2 [19] = assay: Reduction of glucose consumption in insulin-resistant human HepG2 cells at 1 mM after 24 hrs by glucose oxidase method in presence of 22.2 mM of glucose; assay type: functional, cell-based; in short: as §1
# Mus musculus [20] = assay: Antiobesity activity in C57BL/6J mouse high fat diet-induced NAFLD model assessed as reduction of postprandial glucose level at 150 mg/kg, po qd for 6 weeks by intravenous glucose tolerance test; assay type: functional, organism-based; set-up: dose 150 mg/kg
# In short: (§4)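 DIO C57BL/6J mice (HFD 60.0% fat) dosed orally for 6 weeks, n = 5, fasted overnight. Glucose load given either orally at 3.0 g/kg (OGTT) or intravenously at 0.5 g/kg (IGTT). Tail-vein blood sampled at 0, 15, 30, 60, 90, 120 and 180 min.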
# Mus musculus [21] = assay: Antiobesity activity in C57BL/6J mouse high fat diet-induced NAFLD model assessed as reduction of postprandial glucose level at 150 mg/kg, po qd for 6 weeks by oral glucose tolerance test; assay type: functional, organism-based; set-up: dose 150 mg/kg; in short: as §4
# Mus musculus [22] = assay: Antiobesity activity in C57BL/6J mouse high fat diet-induced NAFLD model assessed as reduction of serum free fatty acid level at 150 mg/kg, po qd for 7 weeks; assay type: functional; set-up: scale not given: the % may be the effect or the level left
# In short: (§5)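 Male C57BL/6J mice, 3 weeks old, fed high-fat diet (60.0% calories from fat) ad libitum for 8 weeks, then randomized into groups of 10. Body weight and food intake recorded daily. Serum markers measured after sacrifice; fasting glucose included. Percent change = (V_HFD − V_treatment)/V_HFD × 100.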
# Mus musculus [23] = assay: Antiobesity activity in C57BL/6J mouse high fat diet-induced NAFLD model assessed as reduction of serum HDL-cholesterol level at 150 mg/kg, po qd for 7 weeks; assay type: functional; set-up: scale not given: the % may be the effect or the level left; in short: as §5
# Mus musculus [24] = assay: Antiobesity activity in C57BL/6J mouse high fat diet-induced NAFLD model assessed as reduction of serum LDL-cholesterol level at 150 mg/kg, po qd for 7 weeks; assay type: functional; set-up: scale not given: the % may be the effect or the level left; in short: as §5
# Mus musculus [25] = assay: Antiobesity activity in C57BL/6J mouse high fat diet-induced NAFLD model assessed as reduction of serum triglycerides level at 150 mg/kg, po qd for 7 weeks; assay type: functional; set-up: scale not given: the % may be the effect or the level left; in short: as §5
# Mus musculus [26] = assay: Antiobesity activity in C57BL/6J mouse high fat diet-induced NAFLD model assessed as reduction of serum ALT level at 150 mg/kg, po qd for 7 weeks; assay type: functional; set-up: scale not given: the % may be the effect or the level left; in short: as §5
# Mus musculus [27] = assay: Antiobesity activity in C57BL/6J mouse high fat diet-induced NAFLD model assessed as reduction of fasting blood glucose level at 150 mg/kg, po qd for 7 weeks; assay type: functional; set-up: scale not given: the % may be the effect or the level left; in short: as §5
# Mus musculus [28] = assay: Antiobesity activity in C57BL/6J mouse high fat diet-induced NAFLD model assessed as reduction of fat mass in epididymal and abdominal at 150 mg/kg, po qd for 7 weeks; assay type: functional, organism-based; set-up: dose 150 mg/kg; in short: as §5
# Mus musculus [29] = assay: Antiobesity activity in C57BL/6J mouse high fat diet-induced NAFLD model assessed as reduction of body weight at 150 mg/kg, po qd for 7 weeks; assay type: functional; set-up: scale not given: the % may be the effect or the level left; in short: as §5
# Rattus norvegicus [30] = assay: Antiobesity activity in Wistar rat high fat diet-induced NAFLD model assessed as reduction of liver total cholesterol level at 150 mg/kg, po qd for 4 weeks; assay type: functional; set-up: scale not given: the % may be the effect or the level left
# In short: (§6)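 Male Wistar rats on high-fat diet (50.55% fat), dosed orally at 150 mg/kg/day for 4 weeks, n = 10. Liver homogenized in 50 mM Tris-HCl pH 7.4 with 150 mM NaCl, 1 mM PMSF and 1 mM EDTA, then triglycerides and total cholesterol assayed. Liver sections stained with H&E to assess lipid droplets.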
# Rattus norvegicus [31] = assay: Antiobesity activity in Wistar rat high fat diet-induced NAFLD model assessed as reduction of liver triglycerides level at 150 mg/kg, po qd for 4 weeks; assay type: functional; set-up: scale not given: the % may be the effect or the level left; in short: as §6
# Rattus norvegicus [32] = assay: Antiobesity activity in Wistar rat high fat diet-induced NAFLD model assessed as reduction of leptin level at 150 mg/kg, po qd for 4 weeks; assay type: functional; in short: as §2
# Rattus norvegicus [33] = assay: Antiobesity activity in Wistar rat high fat diet-induced NAFLD model assessed as increase of adiponectin level at 150 mg/kg, po qd for 4 weeks; assay type: functional; in short: as §2
# 3T3-L1 [34] = assay: Down-regulation of […] expression in mouse 3T3L1 cells at 10 uM after 24 hrs by ELISA; assay type: functional; in short: as §3
# 3T3-L1 [35] = assay: Up-regulation of adiponectin expression in mouse 3T3L1 cells at 10 uM after 24 hrs by ELISA; assay type: functional; in short: as §3
smiles,measurement,setting,value
CS(=O)(=O)N(Cc1ccc(C=C2C(=O)NC(=O)NC2=O)cc1)C1CCN(c2ccc([N+](=O)[O-])cn2)CC1,Activity,HepG2 [1],inactive
same,Activity,HepG2 [2],inactive
O=C1NC(=O)C(=Cc2ccc(OC3CCN(C(=O)c4cccc5c4OC(F)(F)O5)CC3)c(F)c2)C(=O)N1,Activity,HepG2 [1],inactive
same,Activity,HepG2 [2],inactive
O=C1NC(=O)C(=Cc2ccc(OC3CCN(c4ccc(C(F)(F)F)cn4)CC3)cc2)C(=O)N1,Activity,HepG2 [1],inactive
same,Activity,HepG2 [2],inactive
COC(=O)c1sccc1S(=O)(=O)N1CCC(Oc2ccc(C=C3C(=O)NC(=O)NC3=O)cc2F)CC1,Activity,HepG2 [1],inactive
same,Activity,HepG2 [2],inactive
O=C1NC(=O)C(=Cc2ccc(OC3CCN(c4ccc([N+](=O)[O-])cn4)CC3)cc2)C(=O)N1,Activity,HepG2 [1],inactive
same,Activity,HepG2 [2],inactive
O=C1NC(=O)C(=Cc2ccc(OC3CCN(C(=O)c4ccc(OC(F)F)cc4)CC3)c(F)c2)C(=O)N1,Activity,HepG2 [3],Active
same,Activity,HepG2 [2],Active
O=C1NC(=O)C(=Cc2ccc(OC3CCN(c4ncccc4C(F)(F)F)CC3)c(F)c2)C(=O)N1,Activity,HepG2 [1],inactive
same,Activity,HepG2 [2],inactive
CN(C)C(=N)N=C(N)N [METFORMIN],Activity,Rattus norvegicus [4],Non-toxic
O=C1NC(=O)C(=Cc2ccc(OC3CCN(C(=O)c4cccc(Cl)n4)CC3)cc2)C(=O)N1,Activity,HepG2 [1],inactive
same,Activity,HepG2 [2],inactive
N#Cc1cccnc1N1CCC(NC(=O)c2ccc(C=C3C(=O)NC(=O)NC3=O)cc2)CC1,Activity,HepG2 [1],inactive
same,Activity,HepG2 [2],inactive
O=C1NC(=O)C(=Cc2ccc(C(=O)N3CCC(Nc4ccc([N+](=O)[O-])cn4)CC3)cc2)C(=O)N1,Activity,HepG2 [1],inactive
same,Activity,HepG2 [2],inactive
CN(C)C(=N)NC(=N)N [METFORMIN],Activity,Rattus norvegicus [5],0.28 mmol/L
same,Activity,Rattus norvegicus [6],0.15 mmol/L
same,Activity,Rattus norvegicus [7],1.99 mmol/L
same,Activity,Rattus norvegicus [8],89 U/L
same,Activity,Rattus norvegicus [9],39 U/L
same,Activity,Rattus norvegicus [10],1.6 mmol/L
same,Activity,Rattus norvegicus [11],12.8%
same,Activity,Rattus norvegicus [12],19.7%
same,Activity,Rattus norvegicus [13],18.1%
same,Activity,Rattus norvegicus [14],2.2%
same,Activity,Rattus norvegicus [15],5.2%
same,Activity,3T3-L1 [16],360.8 pg/mL
same,Activity,3T3-L1 [17],125.8 pg/mL
same,Activity,HepG2 [18],Active
same,Activity,HepG2 [19],Active
same,Activity,Mus musculus [20],Active
same,Activity,Mus musculus [21],Active
same,Activity,Mus musculus [22],3.7%
same,Activity,Mus musculus [23],46.7%
same,Activity,Mus musculus [24],44.4%
same,Activity,Mus musculus [25],29.3%
same,Activity,Mus musculus [26],66%
same,Activity,Mus musculus [27],10.3%
same,Activity,Mus musculus [28],Active
same,Activity,Mus musculus [29],9.62%
same,Activity,Rattus norvegicus [30],50%
same,Activity,Rattus norvegicus [31],48.8%
same,Activity,Rattus norvegicus [32],13.6 ng/mL
same,Activity,Rattus norvegicus [33],198.3 µg/mL
O=C1NC(=O)C(=Cc2ccc(OC3CCN(C(=O)c4ccncc4)CC3)cc2)C(=O)N1,Activity,3T3-L1 [34],inactive
same,Activity,3T3-L1 [35],Active
same,Activity,HepG2 [3],Active
same,Activity,HepG2 [2],Active
